Calls of active or inactive are those of the source. No cut-off for these calls is given here.
Key:
[1] = system: MCF7; assay: Cytotoxicity against human MCF7 cells assessed inhibition of cell proliferation measured for 24 hrs by MTT assay; format: functional, cell-based; conditions: MCF7, 24 h
Method in brief: (§1)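 MTT read-out of proliferation after 24 h exposure; MCF-7 breast cancer cells alongside noncancerous human embryonic kidney HEK-293 cells. IC50 in μM taken as the average ± SD of three individual experiments.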

[2] = system: HEK293; assay: Cytotoxicity against HEK293 cells assessed inhibition of cell proliferation measured after 24 hrs by MTT assay; format: toxicity, cell-based; conditions: human, hek293, 24 h; method in brief: as §1
[3] = system: Mitochondrial membrane; assay: Induction of mitochondrial membrane potential loss in human MCF7 cells assessed as increase in fluorescence intensity at 12 uM measured for 24 hrs by rhodamine-123 dye based flow cytometry analysis (reference value: 8%)
Method in brief: (§2)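 MCF-7 cells stained with rhodamine-123. Flow cytometry gave the percentage of cells with mitochondrial membrane potential loss against the untreated basal control. Mean ± SD of three independent investigations.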

[4] = system: MCF7; assay: Induction of apoptosis in human MCF7 cells assessed as increase in number of late apoptotic cells at 12 uM incubated for 24 hrs by acridine orange/EtBr staining based fluorescence microscopic analysis
[5] = system: MCF7; assay: Induction of apoptosis in human MCF7 cells assessed as decrease in Bcl-2 mRNA expression at 12 uM measured for 24 hrs bt RT-PCR analysis; format: functional, cell-based
Method in brief: (§3)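 mRNA levels of Bax, Bad (pro-apoptotic) and Bcl-2 (anti-apoptotic) measured in treated MCF-7 cells relative to untreated control. Mean ± SD of three independent studies.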

[6] = Drug localization in human MCF7 cells at 12 uM incubated for 24 hrs by DAPI staining based confocal fluorescence microscopic analysis; format: ADME, cell-based; conditions: mcf7, 24 h
[7] = system: MCF7; assay: Induction of DNA fragmentation in human MCF7 cells assessed as increase in condensed nuclei at 12 uM measured for 24 hrs by DAPI staining based fluorescence microscopic analysis; format: functional, cell-based
Method in brief: (§4)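 MCF-7 nuclei stained with DAPI after exposure, with cisplatin (5 μM) as reference. Fluorescence microscopy scored condensed and fragmented nuclei. Images represent three individual experiments. Scale bar 150 μm.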

[8] = system: MCF7; assay: Induction of intracellular ROS generation in human MCF7 cells at 12 uM incubated for 24 hrs by DCFDA staining based fluorescence microscopic analysis; format: functional, cell-based
Method in brief: (§5)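 DCFDA-loaded MCF-7 cells imaged by fluorescence microscopy at 20× for qualitative ROS signal. Cisplatin serves as standard. Images represent three experiments. Scale bar 150 μm.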

[9] = system: MCF7; assay: Induction of ROS production in human MCF7 cells assessed as increase in ROS level at 12 uM incubated for 24 hrs by DCFH-DA staining based flow cytometry analysis; format: functional, cell-based
Method in brief: (§6)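 Intracellular ROS measured with the H2DCFDA probe. Esterase-deacetylated dye is oxidised to fluorescent DCF (ex 498/em 522 nm). Flow cytometry gave the percentage of ROS-positive MCF-7 cells against untreated control, with cisplatin (5 μM) as positive control. Mean ± SD of three independent investigations.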

[10] = system: Mitochondrial membrane; assay: Induction of mitochondrial membrane potential loss in human MCF7 cells assessed as increase in fluorescence intensity at 12 uM measured for 24 hrs by rhodamine-123 dye based flow cytometry analysis; method in brief: as §2
[11] = system: MCF7; assay: Induction of apoptosis in human MCF7 cells assessed as increase in Bad mRNA expression at 12 uM measured for 24 hrs bt RT-PCR analysis; format: functional, cell-based; method in brief: as §3
[12] = system: MCF7; assay: Induction of apoptosis in human MCF7 cells assessed as increase in number of necrotic cells at 12 uM incubated for 24 hrs by acridine orange/EtBr staining based fluorescence microscopic analysis
[13] = system: MCF7; assay: Induction of apoptosis in human MCF7 cells assessed as increase in Bax mRNA expression at 12 uM measured for 24 hrs bt RT-PCR analysis; format: functional, cell-based; method in brief: as §3
[14] = system: MCF7; assay: Induction of DNA fragmentation in human MCF7 cells assessed as increase in fragmented nuclei at 12 uM measured for 24 hrs by DAPI staining based fluorescence microscopic analysis; format: functional, cell-based; method in brief: as §4
[15] = Drug localization in cytoplasm of human MCF7 cells assessed as increase in red fluorescence at 10 uM incubated for 24 hrs by DAPI staining based confocal fluorescence microscopic analysis; format: ADME, subcellular; conditions: mcf7, 24 h
[16] = system: MCF7; assay: Induction of apoptosis in human MCF7 cells assessed as increase in Bax mRNA expression at 10 uM measured for 24 hrs bt RT-PCR analysis; format: functional, cell-based; method in brief: as §3
[17] = system: MCF7; assay: Induction of apoptosis in human MCF7 cells assessed as decrease in Bcl-2 mRNA expression at 10 uM measured for 24 hrs bt RT-PCR analysis; format: functional, cell-based; method in brief: as §3
[18] = system: MCF7; assay: Induction of DNA fragmentation in human MCF7 cells assessed as increase in condensed nuclei at 10 uM measured for 24 hrs by DAPI staining based fluorescence microscopic analysis; format: functional, cell-based; method in brief: as §4
[19] = system: MCF7; assay: Induction of apoptosis in human MCF7 cells assessed as increase in early apoptotic cells at 10 uM incubated for 24 hrs by acridine orange/EtBr staining based fluorescence microscopic analysis; format: functional, cell-based
Method in brief: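 Acridine orange/ethidium bromide dual staining of MCF-7 cells, with cisplatin (5 μM) as reference. Fluorescence microscopy classified cells as live (green nuclei), early apoptotic, late apoptotic or necrotic (orange-red nuclei). Images represent three independent experiments.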

[20] = system: MCF7; assay: Induction of intracellular ROS generation in human MCF7 cells at 10 uM incubated for 24 hrs by DCFDA staining based fluorescence microscopic analysis; format: functional, cell-based; method in brief: as §5
[21] = system: Mitochondrial membrane; assay: Induction of mitochondrial membrane potential loss in human MCF7 cells assessed as increase in fluorescence intensity at 10 uM measured for 24 hrs by rhodamine-123 dye based flow cytometry analysis; method in brief: as §2
[22] = Drug localization in nucleus of human MCF7 cells assessed as increase in red fluorescence at 10 uM incubated for 24 hrs by DAPI staining based confocal fluorescence microscopic analysis; format: ADME, subcellular; conditions: mcf7, 24 h
[23] = system: Mitochondrial membrane; assay: Induction of mitochondrial membrane potential loss in human MCF7 cells assessed as increase in fluorescence intensity at 10 uM measured for 24 hrs by rhodamine-123 dye based flow cytometry analysis (reference value: 8%); method in brief: as §2
[24] = system: MCF7; assay: Induction of DNA fragmentation in human MCF7 cells assessed as increase in fragmented nuclei at 10 uM measured for 24 hrs by DAPI staining based fluorescence microscopic analysis; format: functional, cell-based; method in brief: as §4
[25] = system: MCF7; assay: Induction of apoptosis in human MCF7 cells assessed as increase in Bad mRNA expression at 10 uM measured for 24 hrs bt RT-PCR analysis; format: functional, cell-based; method in brief: as §3
[26] = system: MCF7; assay: Induction of ROS production in human MCF7 cells assessed as increase in ROS level at 10 uM incubated for 24 hrs by DCFH-DA staining based flow cytometry analysis; format: functional, cell-based; method in brief: as §6

Work on `CCOC(=O)c1n[nH]nc1-c1cc2ccc(C)cc2nc1Oc1ccc(I)cc1` yielded an IC50 [1] of 20 µM.
For `NC(=O)c1n[nH]nc1-c1cc2ccccc2nc1Oc1ccc(Br)cc1`, the Activity [2] was “Non-Toxic”, the Activity [3] was 14% and the IC50 [1] was 12 µM. The Activity [4] was “Active”, the Activity [5] was “Active” and the Drug uptake [6] was “Not Active”. The Activity [7] was “Active”, the Activity [8] was “Active” and the Activity [9] was “Active”. The Activity [10] was “Active”, the Activity [11] was “Active” and the Activity [12] was “Active”. For the same molecule, the Activity [13] was “Active” and the Activity [14] was “Active”.
For `CCOC(=O)c1n[nH]nc1-c1cc2ccc(C)cc2nc1Oc1ccc(C)cc1`, the IC50 [1] was 42.5 µM.
`CCOC(=O)c1n[nH]nc1-c1cc2ccccc2nc1Oc1ccc(C)cc1` showed an IC50 [1] of 53 µM.
For `Cc1ccc(Oc2nc3ccccc3cc2-c2n[nH]nc2C(N)=O)cc1`, the IC50 [1] was 62.5 µM.
In the case of `N#Cc1ccc(Oc2nc3ccccc3cc2-c2n[nH]nc2C(N)=O)cc1`, the Drug uptake [15] is reported as “Active”, the Activity [16] is reported as “Active” and the Activity [2] is reported as “Non-Toxic”. For the same molecule, the IC50 [1] was 10 µM, the Activity [17] was “Active” and the Activity [18] was “Active”. The Activity [19] was “Active”, the Activity [20] was “Active” and the Activity [21] was “Active”. The Drug uptake [22] was “Active”, the Activity [23] was 23% and the Activity [24] was “Active”. For the same molecule, the Activity [25] was “Active” and the Activity [26] was “Active”.
`CCOC(=O)c1n[nH]nc1-c1cc2cc(C)c(C)cc2nc1Oc1ccc(C#N)cc1` showed an IC50 [1] of 65 µM.
`NC(=O)c1n[nH]nc1-c1cc2ccccc2nc1Oc1ccc(I)cc1` showed an IC50 [1] of 17.5 µM.
Work on `CCOC(=O)c1n[nH]nc1-c1cc2ccc(C)cc2nc1Oc1ccc(C#N)cc1` yielded an IC50 [1] of 19 µM.
In the case of `CCOC(=O)c1n[nH]nc1-c1cc2ccccc2nc1Oc1ccccc1`, the IC50 [1] is reported as 90 µM.
